Data set [1] in a line: Induction in caspase-mediated apoptosis in human NB4-DR1 cells assessed as viable cells at 25 uM incubated for 24 hrs by Annexin V-FITC/propidium iodide staining based flow cytometry analysis (reference value: 96.9%). The settings on record: read-out: Activity. Format: functional. Background: A flow cytometer gives signals particle by particle.
Data set [2] in a line: Induction in caspase-mediated apoptosis in human NB-4 cells assessed as early apoptotic cells at 50 uM incubated for 24 hrs in presence of Z-VAD-FMK by Annexin V-FITC/propidium iodide staining based flow cytometry analysis (reference value: 1.84%). It is filed as functional.
A short description of data set [3]: Induction in caspase-mediated apoptosis in human NB4-DR1 cells assessed as early apoptotic cells at 100 uM incubated for 24 hrs by Annexin V-FITC/propidium iodide staining based flow cytometry analysis (reference value: 1.43%). It is filed as functional.
The nature of data set [4]: Induction in caspase-mediated apoptosis in human NB4-DR1 cells assessed as early apoptosis cells at 50 uM incubated for 24 hrs in presence of Z-VAD-FMK by Annexin V-FITC/propidium iodide staining based flow cytometry analysis (reference value: 0.875%). Format: functional.
In data set [5] the target is Glycogen synthase kinase-3 alpha (Homo sapiens) (UniProt P49840). Kind of data set: Inhibition of recombinant human GSK-3alpha at 100 uM by mobility shift assay relative to control.
Glycogen synthase kinase-3 alpha (Homo sapiens), sequence (P49840 2-483 limits assumed): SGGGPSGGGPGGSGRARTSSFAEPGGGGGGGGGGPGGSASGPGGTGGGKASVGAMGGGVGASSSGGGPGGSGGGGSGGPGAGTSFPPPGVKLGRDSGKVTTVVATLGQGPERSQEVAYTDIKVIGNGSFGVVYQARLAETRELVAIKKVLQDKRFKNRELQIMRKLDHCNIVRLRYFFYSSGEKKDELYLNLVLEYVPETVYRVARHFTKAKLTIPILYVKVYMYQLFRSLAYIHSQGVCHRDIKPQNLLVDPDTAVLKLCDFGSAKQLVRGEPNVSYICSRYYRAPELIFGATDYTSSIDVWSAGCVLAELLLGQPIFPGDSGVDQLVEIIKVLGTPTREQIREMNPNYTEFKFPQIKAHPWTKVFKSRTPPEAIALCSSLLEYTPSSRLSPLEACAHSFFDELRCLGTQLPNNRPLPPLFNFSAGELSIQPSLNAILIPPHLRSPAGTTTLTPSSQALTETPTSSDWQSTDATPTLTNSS
Data set [6] has as its system MOLT-4. Kind of data set: Cytotoxicity against human MOLT-4 cells assessed as reduction in cell viability measured after 24 hrs by CCK-8 assay. Format: functional, cell-based. The settings on record: MOLT-4, 24 h. A digest of the protocol: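 Cells were grown in RPMI-1640 or high-glucose DMEM with 10% FBS at 37 °C, 5% CO2, and seeded at 3 × 10^4 cells/well. Exposure was 24 h across serial concentrations (0−1000 μM in the screen). […] Three independent experiments, mean ± SEM.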
(In general: Tetrazolium assays rely on reduction of a dye to a coloured formazan, in cell work by metabolically active cells.)

The nature of data set [7]: Induction in caspase-mediated apoptosis in human NB-4 cells assessed as viable cells at 100 uM incubated for 24 hrs by Annexin V-FITC/propidium iodide staining based flow cytometry analysis (reference value: 96.6%). The settings on record: read-out: Activity. Format: functional.
Data set [8] can be described thus: Induction in caspase-mediated apoptosis in human NB4-DR1 cells assessed as early apoptotic cells at 50 uM incubated for 24 hrs by Annexin V-FITC/propidium iodide staining based flow cytometry analysis (reference value: 1.43%). It is filed as functional.
Data set [9] is described as follows: Cytotoxicity against HUVEC assessed as cell viability at 0 to 50 uM incubated for 24 hrs by CCK-8 assay relative to control. The settings on record: human, dose 0-50 µM, read-out: Activity. It is filed as cell-based. In outline:
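HUVEC and LO2 normal cells were cultured in RPMI-1640 or DMEM with 10% FBS at 37 °C, 5% CO2, and seeded at 3 × 10^4 cells/well. They were exposed for 24 h to graded concentrations. CCK-8 incubation was 3 h at 37 °C, with A450 read and viability expressed versus untreated control. Three independent experiments, mean ± SEM.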

A short description of data set [10]: Induction in caspase-mediated apoptosis in human NB-4 cells assessed as early apoptotic cells at 12.5 uM incubated for 24 hrs in presence of Z-VAD-FMK by Annexin V-FITC/propidium iodide staining based flow cytometry analysis (reference value: 1.84%). Format: functional.

The structures appear in SMILES notation.

The term inhibition denotes the change of the read-out against control, counted positive when it falls. By IC50 is commonly meant the concentration that gives 50% inhibition. On to `C=CC(=O)N1C(=O)CC(c2ccc(F)cc2)Sc2ccccc21` (stereo not given), for which the viability at 25 µM in data set [1] turned out to be 81.8%. Moreover, the Activity was 8.18% in data set [2]; 4.16% in [3]; 1.12% in [4]; 1.92% in data set [8]; 4.58% in [10]. For the same compound, the inhibition in [5] is 87.3%. In data set [6], the IC50 worked out at 75.6 µM. For the same compound, the viability at 100 µM in data set [7] was 5.94%. In addition, the viability at 24 h, up to 50 µM in [9] is greater than 80%.

Values taken from ChEMBL document CHEMBL5036319, “Discovery of Novel Benzothiazepinones as Irreversible Covalent Glycogen Synthase Kinase 3β Inhibitors for the Treatment of Acute Promyelocytic Leukemia” (J Med Chem, 2021).
